Results taken from ChEMBL document CHEMBL1121770, “Substituted imidazo[2,3-alpha]pyridine-2-carbamate anthelmintics” (1981).

What was measured:
Type in all cases: functional
Mus musculus [1] = assay: Compound was administered at 250 p.p.m. in the diet of mice, for percent reduction of Nematospiroides dubius in mice
Procedure, shortened: (§1)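 Mouse infection test run by Baker's method, three mice per treated group. Worm counts are averaged per mouse, and percent reduction is derived from them. Reductions below 20% are recorded as 0.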

Mus musculus [2] = assay: Compound was administered at 125 p.p.m. in the diet of mice, for percent reduction of Nematospiroides dubius in mice; procedure, shortened: as §1
Mus musculus [3] = assay: Compound was administered at 62.5 p.p.m. in the diet of mice, for percent reduction of Nematospiroides dubius in mice; procedure, shortened: as §1
Mus musculus [4] = assay: Compound was administered at 500 p.p.m. in the diet of mice, for percent reduction of Nematospiroides dubius in mice; procedure, shortened: as §1
Mus musculus [5] = assay: Compound was administered at 1000 p.p.m. in the diet of mice, for percent reduction of Nematospiroides dubius in mice; procedure, shortened: as §1

Compound | Reduction (Mus musculus [1]) | Reduction (Mus musculus [2]) | Reduction (Mus musculus [3]) | Reduction (Mus musculus [4]) | Reduction (Mus musculus [5])
CC(C)OC(=O)Nc1ccc2[nH]c(-c3cscn3)nc2c1 [CAMBENDAZOLE] | 73% | 0% | 0% | 100% | –
COC(=O)Nc1cn2cc([S+]([O-])c3ccccc3)ccc2n1 (centres undefined) | – | 100% | 35% | – | –
COC(=O)Nc1cn2ccccc2n1 | – | – | – | 0% | 54%
COC(=O)Nc1cn2cc(C(=O)c3ccccc3)ccc2n1 | – | – | – | 0% | 0%
CCCOc1ccc2nc(NC(=O)OC)cn2c1 | 74% | 44% | 0% | – | –
c1ccc2[nH]c(-c3cscn3)nc2c1 [THIABENDAZOLE] | 26% | 0% | – | 86% | 100%
COC(=O)Nc1cn2cc(Sc3ccccc3)ccc2n1 | 98% | 38% | 0% | 100% | –
COC(=O)Nc1nc2cc(C(Cl)=C(Cl)Cl)ccc2[nH]1 | 99% | 69% | 57% | – | –
COC(=O)Nc1cn2cc(C(Cl)=C(Cl)Cl)ccc2n1 | – | 94% | 94% | – | –
CCCSc1ccc2nc(NC(=O)OC)cn2c1 | 100% | 74% | 0% | – | –
